Here are results for 52 compounds from ChEMBL document CHEMBL2146472, “Identification and development of the 1,4-benzodiazepin-2-one and quinazoline-2,4-dione scaffolds as submicromolar inhibitors of HAT” (2012).

Converted amounts (≈) assume the structure as drawn. The source made the active and inactive calls. The rule behind the calls is not given here.

One test concerns Trypanosoma brucei brucei. The test can be described thus: Antitrypanosomal activity against bloodstream form of Trypanosoma brucei brucei S427 after 48 hrs by Alamar Blue assay. Type of test: functional.
Conditions: not given
An outline of the steps: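 T. b. brucei S427 cultured in HMI-9 with 20% […] FCS, 37 °C, 5% CO2. Compounds from 0.1 M DMSO stocks diluted in HMI-9 (top wells 50, 200 or 400 μM), serially diluted; cells added at 2 × 10⁴ cells/mL. 48 h incubation, then resazurin (Alamar Blue) for further 24 h; fluorescence ex 530/em 590 nm. MIC determined in duplicate.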
As a reminder, the MIC is the least concentration at which growth counts as inhibited. As to `O=C(O)CN1C(=O)CN(CC2CCCCC2)C(=O)c2ccccc21`, the MIC result is “inactive”.

With `CN1C(=O)CN(CC2CCNCC2)C(=O)c2ccccc21`, the MIC result is “inactive”.

For the compound `C=CCN1C(=O)CN(CC2CCNCC2)C(=O)c2ccccc21`, the MIC entry is “inactive”.

In the case of `O=C(O)CN1C(=O)CN(CC2CCCCC2)C(=O)c2cc(Cl)ccc21`, the MIC result is “inactive”.

As to `CN1C(=O)CN(CC2CCNCC2)C(=O)c2cc(Cl)ccc21`, the MIC entry was “inactive”.

The same test, now with this note: S427, 48 h.
Compound `O=C1c2cc(Cl)ccc2N(Cc2ccccc2)C(=O)CN1CC1CCNCC1` displayed an MIC of 125 µM (≈ 49.7 µg/mL).

Turning to `CC(C)(C)OC(=O)N1CCC(Cn2c(=O)c3cc(Cl)ccc3n(Cc3ccc(-c4ccccc4)cc3)c2=O)CC1`, the lowest concentration to inhibit growth (MIC) was 125 µM (≈ 70 µg/mL).

In the case of `O=C1c2ccccc2N(Cc2ccccc2-c2ccccc2)C(=O)CN1CC1CCCCC1`, 125 µM (≈ 54.8 µg/mL) was the least that counted as inhibitory (MIC).

In turn, `CCCCN1C(=O)CN(CC2CCCCC2)C(=O)c2cc(Cl)ccc21` returned a minimal inhibitory concentration (MIC) of 15.6 µM (≈ 5.66 µg/mL).

As to `O=C1c2cc(Cl)ccc2N(Cc2ccccc2-c2ccccc2)C(=O)CN1CC1CCCCC1`, the MIC stood at 7.8 µM (≈ 3.69 µg/mL).

In turn, `CN1C(=O)CN(CC2CCCCC2)C(=O)c2ccccc21` returned an MIC of 125 µM (≈ 35.8 µg/mL).

The compound `CCN1C(=O)CN(CC2CCCCC2)C(=O)c2ccccc21` yielded a minimal inhibitory concentration (MIC) of 62.5 µM (≈ 18.8 µg/mL).

With `CCN1C(=O)CN(CC2CCCCC2)C(=O)c2cc(Cl)ccc21`, 62.5 µM (≈ 20.9 µg/mL) was the least that counted as inhibitory (MIC).

On to `O=C1c2ccccc2N(Cc2ccccc2-c2ccccc2)C(=O)CN1CC1CCNCC1`, for which it took 31.2 µM (≈ 13.7 µg/mL) to inhibit growth (MIC).

`Cn1c(=O)n(CC2CCCCC2)c(=O)c2ccccc21` returned a minimum inhibitory concentration (MIC) of 62.5 µM (≈ 17 µg/mL).

In turn, `CCCN1C(=O)CN(CC2CCCCC2)C(=O)c2ccccc21` had an MIC of 62.5 µM (≈ 19.7 µg/mL).

`CCCCn1c(=O)n(CC2CCCCC2)c(=O)c2cc(Cl)ccc21`: the MIC was found to be 62.5 µM (≈ 21.8 µg/mL).

Take `CCOC(=O)CN1C(=O)CN(CC2CCCCC2)C(=O)c2ccccc21`: it took 125 µM (≈ 44.8 µg/mL) to inhibit growth (MIC).

`CCCCN1C(=O)CN(CC2CCNCC2)C(=O)c2cc(Cl)ccc21` displayed an MIC of 250 µM (≈ 91 µg/mL).

Compound `O=C1c2cc(Cl)ccc2N(Cc2ccc(-c3ccccc3)cc2)C(=O)CN1CC1CCCCC1` yielded an MIC of 3.9 µM (≈ 1.84 µg/mL).

For `CCCN1C(=O)CN(CC2CCCCC2)C(=O)c2cc(Cl)ccc21`, the MIC amounted to 31.2 µM (≈ 10.9 µg/mL).

Compound `O=C1c2cc(Cl)ccc2N(Cc2ccccc2)C(=O)CN1CC1CCCCC1` registered an MIC of 15.6 µM (≈ 6.19 µg/mL).

As to `O=c1c2ccccc2n(Cc2ccccc2-c2ccccc2)c(=O)n1CC1CCNCC1`, the MIC stood at 3.9 µM (≈ 1.66 µg/mL).

`O=C1c2ccccc2N(Cc2ccccc2)C(=O)CN1CC1CCCCC1` had an MIC of 31.2 µM (≈ 11.3 µg/mL).

As to `CC(C)(C)OC(=O)N1CCC(Cn2c(=O)c3ccccc3n(Cc3ccccc3-c3ccccc3)c2=O)CC1`, the MIC is 125 µM (≈ 65.7 µg/mL).

Turning to `O=C1c2ccccc2N(CC2CC2)C(=O)CN1CC1CCCCC1`, the MIC stood at 62.5 µM (≈ 20.4 µg/mL).

The compound `O=c1c2cc(Cl)ccc2n(Cc2ccc(-c3ccccc3)cc2)c(=O)n1CC1CCNCC1` registered a minimal inhibitory concentration (MIC) of 0.97 µM (≈ 0.446 µg/mL).

For `O=C1c2ccccc2N(Cc2ccccc2)C(=O)CN1CC1CCNCC1`, 250 µM (≈ 90.9 µg/mL) was the least that counted as inhibitory (MIC).

The compound `O=c1c2ccccc2n(Cc2ccccc2)c(=O)n1CC1CCCCC1` registered an MIC of 15.6 µM (≈ 5.44 µg/mL).

As for `CCOC(=O)CN1C(=O)CN(CC2CCCCC2)C(=O)c2cc(Cl)ccc21`, the MIC was 62.5 µM (≈ 24.6 µg/mL).

The compound `CN1C(=O)CN(CC2CCCCC2)C(=O)c2cc(Cl)ccc21` returned a minimum inhibitory concentration (MIC) of 62.5 µM (≈ 20.1 µg/mL).

On to `CC(C)(C)OC(=O)N1CCC(Cn2c(=O)c3cc(Cl)ccc3n(Cc3ccccc3-c3ccccc3)c2=O)CC1`, for which the lowest concentration to inhibit growth (MIC) was 7.8 µM (≈ 4.37 µg/mL).

Turning to `O=c1c2cc(Cl)ccc2n(Cc2ccccc2)c(=O)n1CC1CCNCC1`, inhibition of growth (MIC) required 15.6 µM (≈ 5.99 µg/mL).

The compound `O=C1c2cc(Cl)ccc2N(Cc2ccccc2-c2ccccc2)C(=O)CN1CC1CCNCC1` yielded an MIC of 7.8 µM (≈ 3.7 µg/mL).

`CCOC(=O)Cn1c(=O)n(CC2CCCCC2)c(=O)c2ccccc21` displayed an MIC of 31.2 µM (≈ 10.8 µg/mL).

`O=c1c2cc(Cl)ccc2n(Cc2ccccc2-c2ccccc2)c(=O)n1CC1CCNCC1` came in with an MIC of 0.97 µM (≈ 0.446 µg/mL).

The compound `CCn1c(=O)n(CC2CCCCC2)c(=O)c2cc(Cl)ccc21` came in with an MIC of 15.6 µM (≈ 5 µg/mL).

Turning to `CCCCN1C(=O)CN(CC2CCCCC2)C(=O)c2ccccc21`, the MIC stood at 31.2 µM (≈ 10.3 µg/mL).

Take `O=c1c2cc(Cl)ccc2n(Cc2ccccc2-c2ccccc2)c(=O)n1CC1CCCCC1`: the MIC was found to be 62.5 µM (≈ 28.7 µg/mL).

As for `C=CCN1C(=O)CN(CC2CCCCC2)C(=O)c2ccccc21`, the MIC is 125 µM (≈ 39.1 µg/mL).

`O=c1c2cc(Cl)ccc2n(Cc2ccc(-c3ccccc3)cc2)c(=O)n1CC1CCCCC1` displayed an MIC of 125 µM (≈ 57.4 µg/mL).

`C=CCN1C(=O)CN(CC2CCCCC2)C(=O)c2cc(Cl)ccc21` yielded an MIC of 62.5 µM (≈ 21.7 µg/mL).

Compound `CC(C)(C)OC(=O)N1CCC(Cn2c(=O)c3cc(Cl)ccc3n(Cc3ccccc3)c2=O)CC1` showed an MIC of 62.5 µM (≈ 30.2 µg/mL).

In the case of `Cn1c(=O)n(CC2CCCCC2)c(=O)c2cc(Cl)ccc21`, it took 31.2 µM (≈ 9.57 µg/mL) to inhibit growth (MIC).

Consider `CCCCN1C(=O)CN(CC2CCNCC2)C(=O)c2ccccc21`, for which the MIC was determined as 62.5 µM (≈ 20.6 µg/mL).

The compound `O=c1c2cc(Cl)ccc2n(Cc2ccccc2)c(=O)n1CC1CCCCC1` returned an MIC of 62.5 µM (≈ 23.9 µg/mL).

The compound `O=c1c2ccccc2n(Cc2ccccc2-c2ccccc2)c(=O)n1CC1CCCCC1` registered an MIC of 7.8 µM (≈ 3.31 µg/mL).

In turn, `O=C1c2cc(Cl)ccc2N(CC2CC2)C(=O)CN1CC1CCCCC1` came in with a minimum inhibitory concentration (MIC) of 31.2 µM (≈ 11.3 µg/mL).

Consider `CCn1c(=O)n(CC2CCCCC2)c(=O)c2ccccc21`, for which the MIC was determined as 31.2 µM (≈ 8.93 µg/mL).

In the case of `CCOC(=O)Cn1c(=O)n(CC2CCCCC2)c(=O)c2cc(Cl)ccc21`, the MIC worked out at 250 µM (≈ 94.7 µg/mL).

`C=CCN1C(=O)CN(CC2CCNCC2)C(=O)c2cc(Cl)ccc21` returned an MIC of 250 µM (≈ 87 µg/mL).

`O=C1c2ccccc2N(Cc2ccc(-c3ccccc3)cc2)C(=O)CN1CC1CCCCC1` yielded an MIC of 7.8 µM (≈ 3.42 µg/mL).
